Measurements as given in ChEMBL document CHEMBL3817731, “Synthesis and investigation of novel benzimidazole derivatives as antifungal agents” (Bioorg Med Chem, 2016).
≈ marks a conversion by molar mass, not a printed value. Calls of active or inactive are those of the source. No cut-off for these calls is given here.

Columns and labels:
Candida albicans [1] = assay: Antifungal activity against Candida albicans ATCC 64124 after 48 hrs by CLSI M27-A3 method; format: functional; details: ATCC 64124, 48 h
Candida albicans [2] = assay: Antifungal activity against Candida albicans ATCC MYA-2876 after 48 hrs by CLSI M27-A3 method; format: functional; details: ATCC MYA-2876, 48 h
Candida albicans [3] = assay: Antifungal activity against Candida albicans ATCC MYA-2310 after 48 hrs by CLSI M27-A3 method; format: functional; details: ATCC MYA-2310, 48 h
Candida albicans [4] = assay: Antifungal activity against Candida albicans ATCC MYA-1237 after 48 hrs by CLSI M27-A3 method; format: functional; details: ATCC MYA-1237, 48 h
Candida albicans [5] = assay: Antifungal activity against Candida albicans ATCC 10231 after 48 hrs by CLSI M27-A3 method; format: functional; details: ATCC 10231, 48 h
Nakaseomyces glabratus = assay: Antifungal activity against Candida glabrata ATCC 2001 after 48 hrs by CLSI M27-A3 method; format: functional; details: CBS 138, 48 h
Pichia kudriavzevii = assay: Antifungal activity against Candida krusei ATCC 6258 after 48 hrs by CLSI M27-A3 method; format: functional; details: ATCC 6258, 48 h
Candida parapsilosis = assay: Antifungal activity against Candida parapsilosis ATCC 22019 after 48 hrs by CLSI M27-A3 method; format: functional; details: Lodderomyces parapsilosis, ATCC 22019, 48 h
Aspergillus flavus = assay: Antifungal activity against Aspergillus flavus ATCC MYA-3631 after 48 hrs by CLSI M38-A2 method; format: functional; details: ATCC MYA-3631, 48 h
A549 = assay: Cytotoxicity against human A549 cells assessed as reduction in cell survival after 24 hrs by resazurin assay; format: cell-based; details: A549, 24 h
Procedure, shortened: (§1)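 Human A549 cells treated 24 h; BEAS 2B cells treated 6 h or 24 h. DMSO-treated cells served as negative control and Triton X-treated cells as positive control. Read-out was cell survival.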

[6] = Cytotoxicity against human BEAS2B cells assessed as reduction in cell survival after 6 hrs by resazurin assay; format: cell-based; details: beas-2b; procedure, shortened: as §1
[7] = Cytotoxicity against human BEAS2B cells assessed as reduction in cell survival after 24 hrs by resazurin assay; format: cell-based; details: BEAS-2B; procedure, shortened: as §1
Candida albicans [8] = assay: Antifungal activity against Candida albicans ATCC MYA-90819 after 48 hrs by CLSI M27-A3 method; format: functional; details: ATCC MYA-90819, 48 h
Candida albicans [9] = assay: Antifungal activity against Candida albicans ATCC MYA-1003 after 48 hrs by CLSI M27-A3 method; format: functional; details: ATCC MYA-1003, 48 h
Aspergillus terreus = assay: Antifungal activity against Aspergillus terreus ATCC MYA3633 after 48 hrs by CLSI M38-A2 method; format: functional; details: ATCC MYA3633, 48 h
Candida albicans [10] = assay: Fungicidal activity against Candida albicans ATCC 64124 assessed as reduction in fungal population at MIC after 9 hrs by time kill assay; format: functional
Candida albicans [11] = assay: Fungicidal activity against Candida albicans ATCC 64124 assessed as reduction in fungal population at 2 times MIC after 24 to 48 hrs by time kill assay; format: functional
Candida albicans [12] = assay: Induction of ROS production in Candida albicans ATCC 10231 at 1 to 2 times MIC after 1 hr by DCFH-DA probe based fluorescence microscopy; format: functional, organism-based
Aspergillus nidulans = assay: Antifungal activity against Aspergillus nidulans ATCC 38163 after 48 hrs by CLSI M38-A2 method; format: functional; details: ATCC 38163, 48 h
Candida albicans [13] = assay: Fungistatic activity against Candida albicans ATCC 64124 assessed as reduction in fungal population at MIC upto 24 hrs by time kill assay; format: functional, organism-based
Candida albicans [14] = assay: Fungistatic activity against Candida albicans ATCC 64124 assessed as reduction in fungal population at MIC after 24 hrs by time kill assay
Candida albicans [15] = assay: Induction of ROS production in Candida albicans ATCC 10231 at 8 to 16 ug/ml after 1 hr by DCFH-DA probe based fluorescence microscopy; format: functional, organism-based
Procedure, shortened: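 C. albicans ATCC 10231 yeast cells exposed to drug at 8 and 16 µg/mL for 1 h at 35 °C, alongside untreated and AmB controls. Cells were then stained with DCFH-DA (20 µg/mL) for 30 min in the dark. Intracellular ROS was visualised by fluorescence microscopy.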

Compound	MIC (Candida albicans [1]) [µg/mL]	MIC (Candida albicans [2]) [µg/mL]	MIC (Candida albicans [3]) [µg/mL]	MIC (Candida albicans [4]) [µg/mL]	MIC (Candida albicans [5]) [µg/mL]	MIC (Nakaseomyces glabratus) [µg/mL]	MIC (Pichia kudriavzevii) [µg/mL]	MIC (Candida parapsilosis) [µg/mL]	MIC (Aspergillus flavus) [µg/mL]	IC50 (A549) [µg/mL]	Activity [6]	IC50 [7] [µg/mL]	MIC (Candida albicans [8]) [µg/mL]	MIC (Candida albicans [9]) [µg/mL]	MIC (Aspergillus terreus) [µg/mL]	Activity (Candida albicans [11])	Activity (Candida albicans [12])	MIC (Aspergillus nidulans) [µg/mL]	Activity (Candida albicans [13])	Activity (Candida albicans [14]) [log10CFU]	further results
C#CCOc1ccc(-c2nc3ccc(-c4nc5ccc(N6CCN(C)CC6)cc5[nH]4)cc3[nH]2)cc1	31.2 (≈ 67.5 µM)	7.8 (≈ 16.9 µM)	7.8 (≈ 16.9 µM)	> 31.2	7.8 (≈ 16.9 µM)	7.8 (≈ 16.9 µM)	7.8 (≈ 16.9 µM)	1.95 (≈ 4.22 µM)	> 31.2	15.6 (≈ 33.7 µM)	Non-toxic	0.98 (≈ 2.12 µM)	–	–	–	–	–	–	–	–	–
C[C@@H]1[C@H](O)[C@@H](C)/C=C/C=C/C=C/C=C/C=C/C=C/C=C/[C@H](O[C@@H]2O[C@H](C)[C@@H](O)[C@H](N)[C@@H]2O)C[C@@H]2O[C@](O)(C[C@@H](O)C[C@@H](O)[C@H](O)CC[C@@H](O)C[C@@H](O)CC(=O)O[C@H]1C)C[C@H](O)[C@H]2C(=O)O [AMPHOTERICIN B]	3.9 (≈ 4.22 µM)	1.95 (≈ 2.11 µM)	1.95 (≈ 2.11 µM)	3.9 (≈ 4.22 µM)	3.9 (≈ 4.22 µM)	1.95 (≈ 2.11 µM)	3.9 (≈ 4.22 µM)	1.95 (≈ 2.11 µM)	–	–	–	–	0.975 (≈ 1.06 µM)	3.9 (≈ 4.22 µM)	3.9 (≈ 4.22 µM)	Active	Active	–	–	–	Activity (Candida albicans [10]): Active
CCOc1ccc(-c2nc3cc(-c4nc5cc(N6CCN(C)CC6)ccc5[nH]4)ccc3[nH]2)cc1	7.8 (≈ 17.2 µM)	7.8 (≈ 17.2 µM)	7.8 (≈ 17.2 µM)	7.8 (≈ 17.2 µM)	7.8 (≈ 17.2 µM)	7.8 (≈ 17.2 µM)	7.8 (≈ 17.2 µM)	3.9 (≈ 8.62 µM)	31.2 (≈ 68.9 µM)	0.98 (≈ 2.17 µM)	Non-toxic	1.95 (≈ 4.31 µM)	7.8 (≈ 17.2 µM)	15.6 (≈ 34.5 µM)	7.8 (≈ 17.2 µM)	5 log10CFU	Active	3.9 (≈ 8.62 µM)	Active	1	–
CN1CCN(c2ccc3[nH]c(-c4ccc5[nH]c(-c6ccc(O)cc6)nc5c4)nc3c2)CC1 [HOECHST 33258]	–	7.8 (≈ 18.4 µM)	3.9 (≈ 9.19 µM)	3.9 (≈ 9.19 µM)	–	0.975 (≈ 2.3 µM)	–	0.975 (≈ 2.3 µM)	31.2 (≈ 73.5 µM)	≥ 31.2	Non-toxic	≥ 31.2	7.8 (≈ 18.4 µM)	7.8 (≈ 18.4 µM)	–	5 log10CFU	Active	1.95 (≈ 4.59 µM)	Active	1	–
COc1ccc(-c2nc3cc(-c4nc5cc(N6CCN(C)CC6)ccc5[nH]4)ccc3[nH]2)cc1	31.2 (≈ 71.1 µM)	15.6 (≈ 35.6 µM)	7.8 (≈ 17.8 µM)	15.6 (≈ 35.6 µM)	15.6 (≈ 35.6 µM)	3.9 (≈ 8.89 µM)	31.2 (≈ 71.1 µM)	3.9 (≈ 8.89 µM)	31.2 (≈ 71.1 µM)	0.98 (≈ 2.23 µM)	Non-toxic	1.95 (≈ 4.45 µM)	15.6 (≈ 35.6 µM)	> 31.2	15.6 (≈ 35.6 µM)	–	–	15.6 (≈ 35.6 µM)	–	–	–
CCCCCCCCCCCCN1CCN(c2ccc3nc(-c4ccc5nc(-c6ccc(O)cc6)[nH]c5c4)[nH]c3c2)CC1	> 31.2	> 31.2	> 31.2	> 31.2	> 31.2	> 31.2	> 31.2	> 31.2	> 31.2	–	–	–	> 31.2	> 31.2	> 31.2	–	–	> 31.2	–	–	Activity (Candida albicans [15]): inactive
